Reference: ChEMBL document CHEMBL5674890, “Selective inhibition of CBP/p300 HAT by A-485 results in suppression of lipogenesis and hepatic gluconeogenesis” (Cell Death Dis, 2020)
Calls of active or inactive are those of the source. The calls are words filed in the database; no cut-off is given here.

Key:
[1] = test system: Hepatocyte; experiment: Inhibition of lipogenesis in mouse primary hepatocytes assessed as decrease in SCD1 mRNA expression at 3 uM in presence of 100 nM insulin and 5 to 25 mM glucose measured after 18 hrs by RT-qPCR assay; assay type: functional, cell-based
How it was run: (§1)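 Primary hepatocytes isolated from C57BL/6 mice by two-step perfusion. Cells incubated 18 h with 3 μM inhibitor, with 0 or 100 nM insulin and 5 or 25 mM glucose. Transcripts quantified by SYBR Green RT-qPCR after Trizol RNA extraction; proteins by western blot of lysates. Mean ± SEM.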

[2] = test system: Mus musculus; experiment: Inhibition of hepatic lipogenesis in C57BL/6 mouse supplemented with normal chow diet assessed as effect on CPT1alpha mRNA expression at 20 mg/kg/day, ip administered for 1 week measured by RT-qPCR assay; assay type: functional, organism-based; settings: time 1.0 weeks
How it was run: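 Normal-chow male C57BL/6 mice, 8 weeks old, were injected ip at 20 mg·kg−1·day−1 daily for 7 days or given vehicle. Liver RNA was extracted with Trizol, and fatty-acid-oxidation gene transcripts were quantified by SYBR Green RT-qPCR. n = 5–9; mean ± SEM.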

[3] = test system: Hepatocyte; experiment: Inhibition of glucogenesis in mouse primary hepatocytes stimulated with 100 uM 8-Br-cAMP assessed as decrease in C/EBPalpha mRNA expression at 3 uM measured after 8 hrs by RT-qPCR assay; assay type: functional, cell-based
How it was run: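 Primary mouse hepatocytes treated with 3 μM compound and 100 μM 8-Br-cAMP for 8 h. Trizol RNA, SYBR Green RT-qPCR of the named transcript. Mean ± SEM, three independent experiments.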

[4] = test system: Mus musculus; experiment: Inhibition of lipogenesis in C57BL/6 mouse supplemented with normal chow diet assessed as decrease in FASN mRNA expression at 20 mg/kg/day, ip administered for 1 week measured by RT-qPCR assay; assay type: functional, organism-based; settings: time 1.0 weeks
How it was run: (§2)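 Eight-week-old male C57BL/6 mice on normal chow were given 20 mg·kg−1·day−1 ip daily for 7 days or vehicle. Epididymal WAT was collected. Lipogenic, adipogenic and fatty-acid-oxidation transcripts were quantified by Trizol extraction and SYBR Green RT-qPCR. FAS, ACC, PPARγ and C/EBPα protein were assessed by western blot. n = 5–9; mean ± SEM.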

[5] = test system: Hepatocyte; experiment: Inhibition of glucogenesis in mouse primary hepatocytes stimulated with 100 uM 8-Br-cAMP assessed as decrease in PEPCK mRNA expression at 3 uM in combination with 2 mM metformin measured by RT-qPCR assay; assay type: functional, cell-based
How it was run: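 Primary mouse hepatocytes given 3 μM compound with 2 mM metformin in the presence of 100 μM 8-Br-cAMP. Gluconeogenic gene mRNA measured by SYBR Green RT-qPCR. Mean ± SEM, three independent experiments.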

[6] = test system: Hepatocyte; experiment: Inhibition of lipogenesis in mouse primary hepatocytes assessed as decrease in ACC mRNA expression at 3 uM in presence of 100 nM insulin and 5 to 25 mM glucose measured after 18 hrs by RT-qPCR assay; assay type: functional, cell-based; how it was run: as §1
[7] = test system: Hepatocyte; experiment: Inhibition of lipogenesis in mouse primary hepatocytes assessed as decrease in ACC protein expression at 3 uM in presence of 100 nM insulin and 5 to 25 mM glucose measured after 18 hrs by western blot analysis; assay type: functional, cell-based
[8] = test system: Mus musculus; experiment: Inhibition of lipogenesis in C57BL/6 mouse supplemented with normal chow diet assessed as effect on UCP1 mRNA expression at 20 mg/kg/day, ip administered for 1 week measured by RT-qPCR assay; assay type: functional, organism-based; settings: time 1.0 weeks; how it was run: as §2
[9] = test system: HepG2; experiment: Inhibition of glucogenesis in human HepG2 cells stimulated with 8-Br-cAMP at 3 uM assessed as effect on change in CBP/CREB interaction measured by coimmunoprecipitation analysis; assay type: functional, cell-based
How it was run: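 HepG2 cells treated with 3 μM compound. CREB association with CBP and TORC2 assessed by coimmunoprecipitation (antibody 2 h, protein A/G beads overnight at 4 °C) and western blot.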

[10] = test system: Hepatocyte; experiment: Inhibition of glucogenesis in mouse primary hepatocytes stimulated with 100 uM 8-Br-cAMP assessed as decrease in glucose production at 3 uM measured after 24 hrs; assay type: functional, cell-based
How it was run: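 Two-step-perfusion primary mouse hepatocytes pretreated 16 h with 100 nM dexamethasone. Then incubated 24 h in glucose-free DMEM with 1 mM pyruvate, 10 mM lactate, 0.25% BSA, 100 μM 8-Br-cAMP and 3 μM test agent. Medium glucose measured colorimetrically. Mean ± SEM, three independent experiments.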

[11] = test system: Mus musculus; experiment: Anti-obesity activity in C57BL/6 mouse supplemented with high fat diet assessed as effect on random blood glucose at 20 mg/kg/day, ip administered for 1 week; assay type: functional, organism-based; settings: time 1.0 weeks
How it was run: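 Male C57BL/6 mice fed high-fat diet for 14 weeks from 5 weeks of age, then ip 20 mg·kg−1·day−1 for 7 days. Body weight, EchoMRI lean/fat mass, and random or 16 h-fasted blood glucose recorded, as the line states.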

[12] = test system: Mus musculus; experiment: Inhibition of lipogenesis in C57BL/6 mouse supplemented with high-fat diet assessed as decrease in SCD1 mRNA expression at 20 mg/kg/day, ip administered for 1 week measured by RT-qPCR assay; assay type: functional, organism-based; settings: time 1.0 weeks
How it was run: (§3)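 Male C57BL/6 mice were fed high-fat diet for 14 weeks from 5 weeks of age, then injected ip with 20 mg·kg−1·day−1 for 7 days or given vehicle. Epididymal and inguinal WAT were weighed, examined by H&E, and analysed. Transcripts were measured by Trizol/SYBR Green RT-qPCR; proteins by western blot. n = 5–9; mean ± SEM.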

[13] = test system: Adipocyte; experiment: Inhibition of lipogenesis in mouse adipocytes isolated stromal vascular cells assessed as decrease in C/EBPalpha protein expression measured after 24 hrs by western blot analysis; assay type: functional, cell-based
[14] = test system: Mus musculus; experiment: Inhibition of hepatic lipogenesis in C57BL/6 mouse supplemented with high fat diet assessed as decrease in total cholesterol level at 20 mg/kg/day, ip administered for 1 week; assay type: functional, organism-based; settings: time 1.0 weeks
How it was run: (§4)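 Male C57BL/6 mice received ip A-485 at 20 mg·kg−1·day−1 for 7 days, versus vehicle. NCD mice were 8 weeks old. HFD mice had been on high-fat diet for 14 weeks from 5 weeks of age. Liver triglyceride and total cholesterol content was determined. n = 5–9; mean ± SEM.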

[15] = test system: Mus musculus; experiment: Inhibition of lipogenesis in C57BL/6 mouse supplemented with normal chow diet assessed as effect on CPT1alpha mRNA expression at 20 mg/kg/day, ip administered for 1 week measured by RT-qPCR assay; assay type: functional, organism-based; settings: time 1.0 weeks; how it was run: as §2
[16] = test system: Mus musculus; experiment: Inhibition of lipogenesis in C57BL/6 mouse supplemented with high-fat diet assessed as decrease in FABP4 mRNA expression at 20 mg/kg/day, ip administered for 1 week measured measured by RT-qPCR assay; assay type: functional, organism-based; settings: time 1.0 weeks; how it was run: as §3
[17] = test system: Mus musculus; experiment: Inhibition of hepatic lipogenesis in C57BL/6 mouse supplemented with normal chow diet assessed as decrease in total cholesterol level at 20 mg/kg/day, ip administered for 1 week; assay type: functional, organism-based; settings: time 1.0 weeks; how it was run: as §4
[18] = test system: Mus musculus; experiment: Inhibition of lipogenesis in C57BL/6 mouse supplemented with normal chow diet assessed as decrease in DGAT2 mRNA expression at 20 mg/kg/day, ip administered for 1 week measured by RT-qPCR assay; assay type: functional, organism-based; settings: time 1.0 weeks; how it was run: as §2
[19] = test system: Hepatocyte; experiment: Inhibition of glucogenesis in mouse primary hepatocytes stimulated with 100 uM 8-Br-cAMP assessed as effect on pTORC2 protein expression at 3 uM measured after 1 hr by western blot analysis; assay type: functional, cell-based
How it was run: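 Primary hepatocytes from C57BL/6 mice, isolated by two-step perfusion, were co-treated with 3 μM A-485 and 100 μM 8-Br-cAMP for 1 h. Phospho-CREB, phospho-AMPK and phospho-TORC2 were detected by western blot of cell lysates. Three independent experiments; mean ± SEM.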

CNC(=O)Nc1ccc2c(c1)CCS21OC(=O)N(CC(=O)N(Cc2ccc(F)cc2)[C@@H](C)C(F)(F)F)C1=O (some centres undefined)
inhibition [1]: Active
inhibition [2]: inactive
inhibition [3]: Active
inhibition [4]: Active
inhibition [5]: Active
inhibition [6]: Active
inhibition [7]: Active
inhibition [8]: inactive
inhibition [9]: inactive
inhibition [10]: Active
Activity [11]: inactive
inhibition [12]: Active
inhibition [13]: Active
inhibition [14]: Active
inhibition [15]: inactive
inhibition [16]: Active
inhibition [17]: Active
inhibition [18]: Active
inhibition [19]: inactive
